Assay outcomes as filed in PubChem BioAssay.
Rows were chosen to be rich in hits. Some 4.8% of all compounds tested hit in one or more screens of this group.
WT yeast gro inh: growth inhibition of WT yeast, mitochondrial fusion screen | mitochondrial fusion phenotypic screen, WT strain | inhibition, % at 10 µM | 190,000 tested, 2.1% active | AID 1362; in the data active = inhibition above about 58%; tested in S. cerevisiae
CSC inhib: blocks cancer stem cells. 300,000 tested, 1.1% active. AID 2717. cancer stem cell-like cells viability, luminescence. inhibition, % at 7.5 µM; in the data active = inhibition above about 75%; inconclusive = no clear call, values can overlap the other calls; tested in HMLE shEcad cells
Beta apoptosis: blocks beta cell apoptosis. INS-1E cytokine-induced death, ATP luminescence, 48 h; percent of positive-control rescue, neutral wells zero. protection from apoptosis, % (no concentration beside the values). 300,000 tested, 0.8% active. AID 435005;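 active = Every replicate reaches about 75%, or at least half do and their mean reaches it too, limit read from the data; inconclusive = At least half of replicates reach the limit but their mean does not; inactive = Under half of replicates reach the limit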;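 also: 0% = cytokine-treated negative control wells and 100% = positive control rescue; higher means more ATP so stronger rescue from cytokine killing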
SUMO Mot1 rescue: blocks SUMOylation pathway, rescuing yeast Mot1-301 growth; S. cerevisiae Mot1-301 growth rescue, ATP luminescence, 38.5C; percent above DMSO median, 100 means doubled; growth rescue, % at 18.8 µM; 320,000 tested, 1% active; AID 2716;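 active = every valid replicate shows activation above 250% relative to neutral control wells; inactive = the rest, any valid replicate at or below 250%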;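 also: OY570 slx delta 5 strain wells were the positive control but not used for scaling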
T cruzi repl: blocks replication of Trypanosoma cruzi | T. cruzi beta-gal in NIH3T3, luminescence, 90 h | inhibition, % (test concentration not listed) | 300,000 tested, 1.4% active | AID 1885;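 active = mean inhibition across valid replicates above about 55%, limit read from the data; inconclusive = mean below that limit but half or more replicates reach it; inactive = mean below it, under half of replicates reach it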;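 also: signal also drops with host cell toxicity which is not excluded here; 0% = plate median of DMSO wells and 100% = zero luminescence signal; higher percent means less beta-gal luminescence so fewer parasites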
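System – NIH/3T3 host cells with β-galactosidase reporter T. cruzi · Doses – single 50 nL compound addition per well in DMSO · Reagent – 5000 T. cruzi trypomastigotes/well · Medium – Low-serum DMEM with 2% FBS · Timing – ≥90 h infection period, 3 h prior cell attachment · Evaluation – parasite load inhibition, % · Technique – GalScreen luminescence, 60 min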
Efflux pump inh: blocks antifungal efflux pumps in multiplex yeast assay. 330,000 tested, 0.44% active. inhibition, % at 10 µM. S. cerevisiae Candida pump triplex, Nile Red efflux. AID 485275;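 active = plate passing quality check with inhibition over a set limit, or well fluorescence over plate mean plus 4 SD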;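 also: Nile Red retained in pooled yeast measured as flow cytometry median fluorescence; 0% = buffer negative control and 100% = Enniatin B positive control; higher means more Nile Red kept so more efflux inhibition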
Numbers without * were called inactive; ? = inconclusive; · = no result shown.

SMILES	WT yeast gro inh	CSC inhib	Beta apoptosis	SUMO Mot1 rescue	T cruzi repl	Efflux pump inh
Cc1nnc(SCCn2c(N3CCC(Cc4ccccc4)CC3)nc3c2c(=O)[nH]c(=O)n3C)s1	5	-3	-4	8	26	0
Cc1cc(N2CCN(c3nc4ccccc4s3)CC2)n2ncnc2n1	-25	1	87*	-17	-45	0
CCOC(=O)C1=C(C)NC(C)=C(C(=O)OCC)C1c1ccccc1/C=C/C(=O)OC(C)(C)C	·	99*	39	-8	32	0
Cc1c(Cl)cccc1NC(=O)c1cc(-c2ccccc2O)n[nH]1	68*	39	-1	8	-16	0
CCc1ccc(N/C(SCc2cccc(F)c2)=C(/C#N)C(=O)NCc2ccco2)cc1	21	21	26	0	57*	0
CCC(C)(C)C(=O)Nc1ncc(S(=O)(=O)c2ccc([N+](=O)[O-])cc2)s1	-10	-10	18	3	39	0
CC(C)(C)c1ccc(NC(=O)N2CCCN(c3c(Cl)cncc3Cl)CC2)cc1	·	77*	3	5	13	0
COc1cc(/C=N/N=C(N)N)ccc1OCc1ccc(Cl)cc1	-13	50	98*	7	87*	0
O=C1C=C(c2ccc(F)cc2OCc2ccccc2)C[C@@H](c2ccc(F)cc2)C1	·	93*	65	-5	·	0
CC(=O)Nc1ccc(S(=O)(=O)N2CC3(C)CC2CC(C)(C)C3)cc1 (configuration not stated)	11	-6	3	-14	-4	0
CCN1CCN(CCCOc2ccccc2-c2ccccc2)CC1	14	5	-4	45	·	0
COc1ccc2cc(C(=O)C3CCCN(Cc4cnc(N5CCOCC5)s4)C3)ccc2c1 (configuration not stated)	6	-3	-1	-2	41	0
COc1ccc(C2CC(=O)c3cnc(NC(=O)c4cc(OC)cc(OC)c4)nc3C2)cc1 (configuration not stated)	20	5	-2	-22	0	0
O=C(NC(=S)Nc1ccc(Cl)cn1)C12CC3CC(CC(C3)C1)C2	73*	72	-7	11	25	0
CN1CCN(c2ccc(S(=O)(=O)N3CCCCC3)cc2NC(=O)CSCc2ccccc2)CC1	·	-3	0	-12	67*	0
CCC1=NN(C(=O)c2ccccc2Br)C(O)(c2ccc(Br)cc2)C1 (configuration not stated)	8	-9	-1	2	14	0
Cc1ccc(S(=O)(=O)N2CCOCC2)cc1NC(=O)CNC1CCCC1	·	7	-4	-15	-1	0
c1ccc2c(c1)ncn2CCCOc1ccc2c(c1)CCC2	65*	-9	71	26	-11	0
COc1ccc(CCn2c(-c3cc([N+](=O)[O-])cc([N+](=O)[O-])c3)nc3nc4ccccc4nc32)cc1	20	-2	11	15	57*	-1
Cn1c(C(=O)N2CCN(c3cccc(C(F)(F)F)c3)CC2)cc2sccc21	72*	28	-4	-16	-5	0
O=C(NC1CCCCC1)c1cc(-c2cccs2)on1	·	8	2	94	-7	0
COc1ccc(-c2nc3c(c(=O)[nH]c(=O)n3Cc3ccccc3)n2C)cc1	-20	8	-3	-7	12	0
Cc1ccc(C)c(NC(=S)NC(NC(=O)N(C)C)C(Cl)(Cl)Cl)c1 (configuration not stated)	22	-10	-10	5	-1	0
Cc1ccc(Nc2nc3nonc3[nH]c2=O)cc1C	-7	7	7	631	-17	0
Cc1ccc(S(=O)(=O)/N=C2/C=C(Sc3ncn[nH]3)C(=O)c3ccccc32)c(C)c1	74	103*	129*	-5	·	0
SMILES	WT yeast gro inh	CSC inhib	Beta apoptosis	SUMO Mot1 rescue	T cruzi repl	Efflux pump inh
CSc1nc2c(cc1C#N)CCC2	·	-14	1	109	-8	0
O=S(=O)(c1cccc2nsnc12)N1CCN(C/C=C\c2ccccc2)CC1	1	3	0	309*	18	0
COCCNC(=O)Nc1ccc2c(c1)N(C)C(=O)CS2	13	-11	0	-18	-11	0
CCCCn1nnc(NC(=O)c2ccc(-c3ccccc3[N+](=O)[O-])o2)n1	2	-1	-4	22	5	0
CC(=O)Nc1c2c(nn1-c1ccc(F)cc1)CSC2	·	7	-4	10	-18	0
Cc1[nH]nc2c1C(c1ccsc1)C1=C(CC(C)(C)CC1=O)N2 (configuration not stated)	1	6	-1	-14	9	0
CCCCCc1cc(=O)oc2c(C(CCN3CCCCC3)c3ccc4c(c3)OCO4)c(OC)cc(OC)c12 (configuration not stated)	·	?	98*	67	45	0
CC(CCc1ccccc1)NC(=O)c1ccc2nc(N3CCOCC3)sc2c1 (configuration not stated)	11	6	-1	-11	18	0
COc1ccc(CC(=O)Nc2nccs2)cc1OC	4	-8	-8	2	-4	0
COc1ccc(C(=O)N/N=C/c2cc(Br)ccc2O)cc1OC	·	36	104*	133	56*	0
CC(C)Oc1cccc(C(=O)C2CCCN(Cc3cnc(N4CCCC4)s3)C2)c1 (configuration not stated)	34	-11	0	-4	82*	0
O=C(Nc1nc2ccc(SC(F)F)cc2s1)c1ccc(NS(=O)(=O)c2ccc(F)c(F)c2)cc1	-2	79*	18	622*	14	0
CCn1nnc(NC(=O)C(c2ccccc2)c2ccccc2)n1	-3	9	-1	-17	-3	0
C/C(=N\NC(=O)CCC(=O)N/N=C(\C)c1ccc(C)o1)c1ccc(C)o1	·	1	-5	4	-13	0
O=C(c1cccs1)N1N=C(c2ccccc2)CC1c1ccccc1 (configuration not stated)	67*	25	19	-4	26	0
CCCOc1ccc(-c2nc(SCc3ccccc3)[nH]c(=O)c2C#N)cc1OC	·	55	1	50	56*	0
O=C(Nc1cccc(Cl)c1N1CCCC1)c1cccc(-c2cc3ccccc3oc2=O)c1	·	84*	11	11	6	0
Cc1cccc(N2CCN(c3cccc(C)c3)C2c2cccnc2)c1	37	38	·	-4	66*	0
Cc1cc(Cl)n2c(nc3cc(F)c(F)cc32)c1C#N	81*	·	·	·	79*	·
COc1cccc(NC(=S)/C(=C(\[O-])c2cc(C)n(-c3ccccc3F)c2C)[n+]2ccc(N(C)C)cc2)c1	5	19	3	-10	75*	0
CC/C(=N/NC(=O)c1ccccc1O)c1c(C)[nH]n(-c2ccccc2)c1=O	·	81*	36	-12	-11	0
COCCOc1ccc(C(F)(F)F)cc1NC(=O)COC(=O)c1ccc(N2CCCC2=O)cc1	·	8	5	9	·	0
CCOC(=O)Cc1nnc(Nc2ccc(C)cc2C)c2ccccc12	-6	-17	7	10	-5	0
CCOC(=O)C1=C(c2ccccc2)Nc2ncnn2C1c1ccc(OC)c(OC)c1OC (configuration not stated)	-13	-1	-13	5	56*	0
